# Data published in ChEMBL document CHEMBL1145492, “Comparison of the phosphorylation of 4'-ethynyl 2',3'-dihydro-3'-deoxythymidine with that of other anti-human immunodeficiency virus thymidine analogs” (Antimicrob Agents Chemother, 2007).
# B1: Thymidylate kinase (Homo sapiens), P23919 (protein)
# chain: MAARRGALIVLEGVDRAGKSTQSRKLVEALCAAGHRAELLRFPERSTEIGKLLSSYLQKKSDVEDHSVHLLFSANRWEQVPLIKEKLSQGVTLVVDRYAFSGVAFTGAKENFSLDWCKQPDVGLPKPDLVLFLQLQLADAAKRGAFGHERYENGAFQERALRCFHQLMKDTTLNWKMVDASKSIEAVHEDIRVLSEDAIRTATEKPLGELWK
# Legend:
# [1] = substrate: Cc1cn([C@H]2C[C@H](N=[N+]=[N-])[C@@H](COP(=O)(O)O)O2)c(=O)[nH]c1=O; assay: (§1) Activity for human recombinant TMP kinase
# Method in brief: (§2)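 Substrate ranges were TMP 6.25–100 μM and analog MPs 6.25–250 μM. Reactions were stopped at various times with TCA and neutralized with trioctylamine/trichlorotrifluoroethane. Km and kcat came from Lineweaver-Burk plots. Relative efficiency is kcat/Km with D4TMP as 100%. Mean ± SD of three experiments.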
# [2] = substrate: Cc1cn([C@H]2C=C[C@@H](COP(=O)(O)O)O2)c(=O)[nH]c1=O; assay: as §1; method in brief: as §2
# [3] = substrate: Cc1cn([C@H]2C[C@H](O)[C@@H](COP(=O)(O)O)O2)c(=O)[nH]c1=O; assay: as §1; method in brief: as §2
protein,measurement,setting,value
B1,Km,[1],7.6 µM
same,kcat,[1],0.018 s⁻¹
same,Km,[2],22 µM
same,kcat,[2],0.093 s⁻¹
same,Km,[3],8.3 µM
same,kcat,[3],1.8 s⁻¹
